# Assay results as given in ChEMBL document CHEMBL1123657, “Anthrapyrazole anticancer agents. Synthesis and structure-activity relationships against murine leukemias” (J Med Chem, 1987).
# Assays:
# P388 [1] = assay: Activity against P388 leukemia cells in mice, by intraperitoneal dosing and net log tumor cell kill was reported; format: functional, Mus musculus
# P388 [2] = assay: Optimal dose per injection in mg/kg required to inhibit growth of P388 leukemia cells in mice; format: functional, Mus musculus
# Outline: (§1)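 P388 leukemia implanted ip in mice; drug given ip on days 1 and 5 (ip/ip; D1,5), dosed in mg/kg per injection. Read-out is treated/control (T/C, %) with cures counted, reported at the optimal dose.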
# P388 [3] = assay: Inhibition of P388 leukemia cells in mice, measured as percent treated to the control values with the number of 30 day survivors; format: functional, Mus musculus; outline: as §1
# L1210 = assay: Tested in vitro against murine L1210 leukemia.; format: functional, cell-based; details: Mus musculus
Structure (SMILES),Activity (P388 [1]),Dose (P388 [2]) [mg/kg],T/C (P388 [3]) [%],IC50 (L1210) [nM]
Cl.OCCNCCNc1ccc2c3c(c4ccccc4c(O)c13)N=N2,-0.8,100,126,2200
CCN(CC)CCNc1ccc2c3c(nn2CCO)-c2ccccc2C(=O)c13.Cl,0.8,400,145,880
CN(C)CCn1nc2c3c(c(NCCCN)ccc31)C(=O)c1c(O)ccc(O)c1-2.Cl,4.7,12.5,208,540
CCN(CC)CCn1nc2c3c(c(NCCNCCO)ccc31)C(=O)c1ccccc1-2.Cl,2.6,25,169,32
CCN(CC)CCCCNc1ccc2c3c(nn2CCN(CC)CC)-c2ccccc2C(=O)c13.Cl,-1.4,25,107,620
Cl.NCCn1nc2c3c(c(NCCNCCO)ccc31)C(=O)c1ccccc1-2,3.7,25,,80
CCN(CC)CCNc1ccc2c3c(nn2CC(O)CN(CC)CC)-c2c(O)ccc(O)c2C(=O)c13.Cl (stereo unspecified),1.2,100,,1300
CN(C)CCNc1ccc2c3c(nn2CCO)-c2c(O)ccc(O)c2C(=O)c13.Cl,6.6,200,283,15
CCN(CC)CCNc1ccc2c3c(nn2CCN(CC)CC)-c2c(O)ccc(O)c2C(=O)c13.Cl,3.5,100,180,550
Cl.NCCNCCNc1ccc2c3c(nn2CCNCCO)-c2c(O)ccc(O)c2C(=O)c13,>6.6,25,277,330
CCN(CC)CCNc1ccc2c3c(c4ccccc4c(O)c13)N=N2.Cl,-1.4,400,111,1500
CCN(CC)CCNc1ccc2c3c(nn2CCNCCO)-c2ccccc2C(=O)c13.Cl,1.8,12.5,158,60
CCN(CC)CCn1nc2c3c(c(NCCN4CCOCC4)ccc31)C(=O)c1ccccc1-2.Cl,>6.8,400,,480
CCN(CC)CCn1nc2c3c(c(NCCN4CCNCC4)ccc31)C(=O)c1ccccc1-2.Cl,-1.3,25,109,500
CCN(CC)CCNc1ccc2c3c(nn2CCNCCO)-c2c(O)ccc(O)c2C(=O)c13.Cl,>6.7,50,,510
Cl.NCCNc1ccc2c3c(nn2CCNCCO)-c2ccccc2C(=O)c13,4.4,25,,69
CN(CCO)CCn1nc2c3c(c(NCCNCCO)ccc31)C(=O)c1c(O)ccc(O)c1-2.Cl,4.2,12.5,,330
Cl.Cn1nc2c3c(cccc31)C(=O)c1c(NCCNCCO)cccc1-2,-1.3,200,118,1200
CN1CCN(c2ccc3c4c(nn3CCNCCO)-c3c(O)ccc(O)c3C(=O)c24)CC1.Cl,3.8,12.5,192,430
CCN(CC)CCNc1cccc2c1C(=O)c1cccc3c1c-2nn3CCN(CC)CC.Cl,-1.5,50,103,600
Cl.Cn1nc2c3c(c(NCCN)ccc31)C(=O)c1c(O)ccc(O)c1-2,0,12.5,138,240
CN(C)CCCn1nc2c3c(c(NCCN)ccc31)C(=O)c1c(O)ccc(O)c1-2.Cl,6.6,12.5,230,200
Cl.O=C1c2c(O)ccc(O)c2-c2nn(CCNCCO)c3ccc(NCCNCCO)c1c23,4.6,6.25,,740
CN(C)CCN(C)c1ccc2c3c(nn2CCNCCO)-c2c(O)ccc(O)c2C(=O)c13.Cl,4.9,12.5,,630
CCN(CC)CCNc1ccc2c3c(nn2CCN(CC)CC)-c2ccccc2C(=O)c13.Cl,-1.4,50,106,390
Cl.Cn1nc2c3c(c(NCCNCCO)ccc31)C(=O)c1c(O)ccc(O)c1-2,2.9,100,,150
CCN(CC)CCNc1ccc2c3c(nn2CCO)-c2c(O)ccc(O)c2C(=O)c13.Cl,4.6,400,190,730

Structure (SMILES),Activity (P388 [1]),Dose (P388 [2]) [mg/kg],T/C (P388 [3]) [%],IC50 (L1210) [nM]
CNCCn1nc2c3c(c(NCCNCCO)ccc31)C(=O)c1c(O)ccc(O)c1-2.Cl,>6.8,3.12,324,440
NCCCNc1ccc2c3c(nn2CCN)-c2c(O)ccc(O)c2C(=O)c13,,,,310
Cl.NCCNc1ccc2c3c(nn2CCNCCO)-c2c(O)ccc(O)c2C(=O)c13,4.8,3.12,197,1600
Cl.O=C1c2c(O)ccc(O)c2-c2nn(CCNCCO)c3ccc(NCCCNCCO)c1c23,>6.8,6.25,254,1800
CN(C)CCNc1ccc2c3c(nn2Cc2ccccc2)-c2c(O)ccc(O)c2C(=O)c13.Cl,-1.5,25,104,860
CN(C)CCNCCNc1ccc2c3c(nn2CC(O)CO)-c2c(O)ccc(O)c2C(=O)c13.Cl (stereo unspecified),6.7,400,281,2200
Cl.Cn1nc2c3c(c(NCCNCCO)ccc31)C(=O)c1ccccc1-2,-0.2,100,136,710
COCCn1nc2c3c(c(NCCNCCO)ccc31)C(=O)c1c(O)ccc(O)c1-2.Cl,0.3,100,140,1600
CN(C)CCNCCNc1ccc2c3c(nn2CCCN)-c2c(O)ccc(O)c2C(=O)c13.Cl,5.6,25,228,640
CN(C)CCNCCNc1ccc2c3c(nn2CCNCCO)-c2c(O)ccc(O)c2C(=O)c13.Cl,>6.8,50,254,760
Cl.O=C1c2c(O)ccc(O)c2-c2nn(CCNCCO)c3ccc(NCCCN(CCO)CCO)c1c23,3.6,100,194,920
CCN(CC)CC(O)Cn1nc2c3c(c(NCCNCCO)ccc31)C(=O)c1c(O)ccc(O)c1-2.Cl (stereo unspecified),5.3,12.5,223,840
CN(C)CCNCCNc1ccc2c3c(nn2CCN)-c2c(O)ccc(O)c2C(=O)c13.Cl,6.4,50,242,930
CNCCNc1ccc2c3c(nn2CCN)-c2c(O)ccc(O)c2C(=O)c13,,,,700
Br.CCN(CC)CCn1nc2c3c(c(NCCNC)ccc31)C(=O)c1c(O)ccc(O)c1-2,>7.1,25,,7400
CCN(CC)CCNc1ccc2c3c(nn2C)-c2c(O)ccc(O)c2C(=O)c13.Cl,1.3,400,152,450
Cl.O=C1c2c(NCCNCCO)cccc2-c2nn(CCNCCO)c3cccc1c23,-0.3,12.5,133,390
Cl.O=C1c2c(O)ccc(O)c2-c2nn(CCO)c3ccc(NCCN4CCOCC4)c1c23,-1.2,400,122,1100
CN(C)CCCn1nc2c3c(c(NCCNCCO)ccc31)C(=O)c1c(O)ccc(O)c1-2.Cl,5.4,12.5,,590
CN(C)CCNc1ccc2c3c(nn2CCNCCO)-c2c(O)ccc(O)c2C(=O)c13.Cl,>6.6,12.5,250,230
Cl.NCCCNc1ccc2c3c(nn2CCCNCCO)-c2c(O)ccc(O)c2C(=O)c13,3.4,100,185,1800
CNc1ccc2c3c(nn2CCNCCO)-c2ccccc2C(=O)c13.Cl,-0.7,200,127,740
CN(C)CCNCCn1nc2c3c(c(NCCNCCO)ccc31)C(=O)c1c(O)ccc(O)c1-2.Cl,>6.8,50,226,1400
CN(C)CCn1nc2c3c(c(NCCN)ccc31)C(=O)c1c(O)ccc(O)c1-2.Cl,>6.6,12.5,263,220
CCCCCCNc1ccc2c3c(nn2CCN(CC)CC)-c2ccccc2C(=O)c13.Cl,-1.4,200,110,2000
Cl.NCCn1nc2c3c(c(NCCCNCCO)ccc31)C(=O)c1c(O)ccc(O)c1-2,3.4,6.25,194,870
CCN(CC)CCn1nc2c3c(c(NCCN4CCN(C(=O)OCc5ccccc5)CC4)ccc31)C(=O)c1ccccc1-2,,,,390
